CHRM4 agonist = human M4 muscarinic receptor agonists, primary screen, CHO-K1 cells, Fluo-8 calcium fluorescence. Muscarinic acetylcholine receptor M4 (Homo sapiens), P08173. 0.14% of 360,000 active. activation, % at 3 µM. AID 624127, 2012. CHO-K1 hM4/Gqi5; vehicle 0%, full acetylcholine response 100%;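 active = activation above the run mean over all test wells plus 3 SD, cut at about 32% in these data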;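 note: peak over basal fluorescence ratio per well then scaled between controls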
CHRM5 agonist = human M5 muscarinic receptor agonists, primary screen, CHO-K1 cells, Fluo-8 calcium fluorescence; CHO-K1 hM5 cells; 0% DMSO wells, 100% maximal acetylcholine response; activation, % at 3 µM; 0.19% of 360,000 active;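 active = activation above the run's mean over test compounds plus 3 SD, cut at about 23% in these data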;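 note: signal is peak over basal fluorescence ratio across the kinetic read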
Target sequence (P08912 whole entry, looked up): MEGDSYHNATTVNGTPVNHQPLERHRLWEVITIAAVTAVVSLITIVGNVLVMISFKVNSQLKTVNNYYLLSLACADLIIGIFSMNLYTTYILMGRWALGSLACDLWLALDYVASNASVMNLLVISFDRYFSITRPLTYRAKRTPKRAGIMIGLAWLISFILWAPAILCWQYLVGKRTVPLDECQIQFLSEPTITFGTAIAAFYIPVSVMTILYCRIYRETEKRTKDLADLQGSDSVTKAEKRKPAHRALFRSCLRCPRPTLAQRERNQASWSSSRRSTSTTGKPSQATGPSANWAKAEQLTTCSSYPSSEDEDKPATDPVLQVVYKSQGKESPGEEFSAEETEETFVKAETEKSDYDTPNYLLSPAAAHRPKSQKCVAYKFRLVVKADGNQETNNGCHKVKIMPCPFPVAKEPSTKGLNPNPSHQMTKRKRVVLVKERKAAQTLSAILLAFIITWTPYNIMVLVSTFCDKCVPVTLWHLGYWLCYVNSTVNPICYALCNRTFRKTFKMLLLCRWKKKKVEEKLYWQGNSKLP
M4 antag = human M4 muscarinic receptor antagonists, primary screen, CHO cells, Fluo-8 calcium fluorescence; CHO-hM4 cells, ACh EC80; 0.73% of 360,000 active; AID 624125, 2012; inhibition, % at 3 µM; Muscarinic acetylcholine receptor M4 (Homo sapiens), P08173;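 active = inhibition above its plate's cutoff, the mean inhibition of sample wells plus 3 SD, cut at about 27% in these data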
CHRM4 PAM = human M4 muscarinic receptor positive allosteric modulators, primary screen, CHO-K1 cells, Fluo-8 calcium fluorescence | CHO-K1 hM4/Gqi5, ACh EC20; 0% = ACh EC20, 100% = maximal ACh | activation, % at 3 µM | 0.4% of 360,000 active | AID 624126, 2012;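 active = activation above its plate's cutoff, the mean activation of sample wells plus 3 SD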
M5 antag = human M5 muscarinic receptor antagonists, primary screen, CHO cells, Fluo-8 calcium fluorescence; Muscarinic acetylcholine receptor M5 (Homo sapiens), P08912; CHO-hM5 cells, ACh EC80; inhibition, % at 3 µM; AID 624040, 2012; 0.59% of 360,000 active;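 active = inhibition above a per-plate cutoff, the mean of that plate's test compounds plus 3 SD, cut at about 27% in these data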
CHRM5 PAM = human M5 muscarinic receptor positive allosteric modulators, primary screen, CHO-K1 cells, Fluo-8 calcium fluorescence; 0.3% of 360,000 active; activation, % at 3 µM; CHO-K1 hM5, ACh EC20 PAM; 0% = ACh EC20, 100% = ACh EC100; Muscarinic acetylcholine receptor M5 (Homo sapiens), P08912;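 active = activation above the run cutoff, the mean activation of all test compounds plus 3 SD, cut at about 18% in these data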
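Assay system: CHO-K1 hM5 cells. Also added: acetylcholine at EC20 concentration, added after compound. Dosing: 3 µM, single dose. Times: compound preincubation 140 s before EC20 acetylcholine addition. Signal: Fluo-8 calcium fluorescence. Measure: % activation relative to EC20 and EC100 ACh responses. Repeats: singlicate, one well per test compound.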
Large screens that a line does not name were inactive. Only some compounds are listed: those with a hit (about 1.8% of all), similar ones and a draw of the others.

CCOC(=O)c1ccc(S(=O)(=O)Nc2cc(S(=O)(=O)Nc3ccc(OC)cc3)ccc2O)cc1	CHRM5 PAM 18
O=c1c2ccccc2nc2n1CCS2	none
COc1ccc(/C=C2\SC(=S)NC2=O)cc1OS(=O)(=O)c1ccc(NC(C)=O)cc1	none
Cc1nc(SCCc2nc3ccccc3[nH]2)c2oc3ccccc3c2n1	none
CC1=CC(C)C(/C=N/N=C(N)N)C(C)C1 (centres undefined)	CHRM5 PAM 21
CCCCn1cc(C(=O)c2cc(Br)ccc2O)cc(C#N)c1=O	M5 antag 29.0
C/C(CC(=O)Nc1cccnc1)=N\NC(=O)c1ccc([N+](=O)[O-])c(Cl)c1	none
CC(C)CN(C(=O)COC(=O)C12CC3CC(CC(Cl)(C3)C1)C2)c1c(N)n(Cc2ccccc2)c(=O)[nH]c1=O	none
O=C(c1ccc(S(=O)(=O)N2CCCCCC2)cc1)N1CCN(c2ccccc2)CC1	M5 antag 28.4
CC[C@@]12C(=O)N(c3cccc(Cl)c3)C(=O)N1[C@H](c1ccc(Br)cc1)[C@@H]1C(=O)N(C(C)(C)C)C(=O)[C@@H]12	CHRM4 PAM 28
CCC(C(=O)Nc1ccc(C(=O)Nc2ccccc2C(=O)O)cc1)c1ccccc1 (centres undefined)	CHRM4 PAM 17
N#C/C(=C(\O)c1cc(Cl)sc1Cl)c1nc2ccccc2[nH]1	none
CCCCNc1c(-c2ccc(SC(C)CC)cc2)nc2ccccn12 (centres undefined)	M4 antag 45.3
O=C1NC(=O)C(c2ccccc2)(c2ccc(Cl)cc2Cl)N1 (centres undefined)	none
CCOC(=O)c1ccccc1NC(=O)COC(=O)c1cc([N+](=O)[O-])ccc1N1CCOCC1	none
CCOC(=O)C1CCN(c2ncnc3c(C)csc23)CC1	M4 antag 35
COc1ccc(/C=N/NC(=O)c2ccoc2C)cc1O	CHRM4 PAM 32
CN(C)CC(=O)N[C@@H]1CC[C@@H](CCNS(=O)(=O)c2ccccc2)O[C@@H]1CO	none
Cc1nn(Cc2ccc(Cl)c(Cl)c2)c(C)c1NC(=O)c1cn(-c2ccccc2)nc1-c1ccccc1	CHRM5 PAM 25
NCCCCCc1nnc(SCc2ccc(Cl)cc2Cl)o1	M4 antag 50, M5 antag 43
O=C(N/N=C\c1cn(-c2ccccc2)nc1-c1ccccc1)c1ccc(Br)o1	M4 antag 27
Cc1ccc(S(=O)(=O)Nc2ccc3cn[nH]c3c2)c(C)c1	none
COc1ccc(C(=O)Oc2ccc3oc(=O)sc3c2)cc1	M4 antag 58
O=C(NC(=S)Nc1ccc2oc(=O)ccc2c1)c1cc2ccccc2o1	none
CCOC(=O)N1CCN(c2ncnc3c2cnn3-c2ccc(OC)cc2)CC1	CHRM4 PAM 28.3
CCNCCC(=O)N1c2ccccc2Sc2ccc(C(F)(F)F)cc21	M4 antag 96, M5 antag 100
O=C(O)C1C2CCC1C(O)C2 (centres undefined)	none
O=C1C(=C2CCc3ccccc32)Cc2ccccc21	none
Cc1sc2nc(CN3CCOCC3)nc(N3CCC(C(N)=O)CC3)c2c1C	CHRM4 PAM 21
CC(=O)n1c(Cl)c(NC(=O)CCl)c2ccccc21	none
COC(=O)c1cccn(CC(=O)c2ccc(Cl)cc2)c1=O	none
COc1ccc(Cl)cc1NC(=O)C(OC)c1ccccc1 (centres undefined)	none
NC(=O)C1CCN(CC(=O)NC(=O)NC2CCCC2)CC1	CHRM4 PAM 20
COCCNC(=O)C1(C)CCCN(C(=O)Cc2ccc3ccccc3c2)C1 (centres undefined)	CHRM4 PAM 17
O=c1[nH]c(C2CCN(S(=O)(=O)c3ccccc3)CC2)nc2c1nnn2Cc1cccc(Cl)c1	M4 antag 83.3
CCS(=O)(=O)c1ncc(Cl)c(C(=O)Nc2ccc(S(=O)(=O)N(C)c3ccccc3)cc2)n1	M4 antag 59
COC(=O)c1ccc(NC(=O)C2CCN(C(=O)Nc3ccccc3)CC2)cc1	none
COc1cc(-n2c(=O)c3ccccc3n(Cc3cccc(F)c3)c2=O)cc(OC)c1OC	none
Cc1c(N2C(=O)CSC2c2ccccc2)c(=O)n(-c2ccccc2)n1C (centres undefined)	none
CCOC(=O)N1CCN(C(=O)c2cc(C)no2)CC1	none
CSc1nc(N)nc(SCC(=O)Nc2cccc(F)c2)c1C#N	M5 antag 42
O=C(Nc1nncs1)c1cc(S(=O)(=O)N2CCCCC2)ccc1Cl	none
OC(CC#CCN1CCCC1)(c1ccccc1)c1ccccc1	M4 antag 88, M5 antag 58
CC(NS(=O)(=O)c1ccc2c(c1)CC(C)N2C(=O)C1CC1)c1ccccc1 (centres undefined)	none
O=C(CN1C(=O)NC2(CCCC2)C1=O)OCc1c(F)cccc1Cl	none
CN1CCC(=C2c3ccccc3Sc3ccccc32)CC1	M4 antag 99, M5 antag 99
Cc1ccc2nc(CCc3nc4ccc(C)cc4[nH]3)[nH]c2c1	CHRM4 PAM 14
COC(=O)[C@@]12C[C@@H](CC(=O)N3CCC(c4ccccc4)CC3)C(=O)N(CCc3ccc(OC)c(OC)c3)C1=CCC(C)(C)C2	none
CC1CCCN(C(=O)CCNS(=O)(=O)c2ccc3c(c2)c(=O)n(C)c(=O)n3C)C1 (centres undefined)	CHRM4 PAM 14.6
CCCOc1ccc(C(=O)NCCC(=O)NCCCC(=O)O)cc1	none
CCC(C)(C)C1CCC2(CC1)NC(=O)N(CC(=O)NCCc1ccc(OC)c(OC)c1)C2=O (centres undefined)	none
CN1CCC(=C2c3ccccc3C=Cc3ccccc32)CC1	M4 antag 100, M5 antag 99
COc1ccc(CCNc2ncnc3c2nnn3Cc2ccccc2)cc1OC	none
COc1ccccc1/C=C/C(=O)OCCN1C(=O)c2ccccc2C1=O	M4 antag 79
CC[C@]12c3[nH]c4ccccc4c3CCN1C(=O)C(CC(=O)NC/C=C(\C)CCC=C(C)C)C[C@@H]2C(=O)N1CCN(C(=O)c2ccco2)CC1 (some centres undefined)	none
CCOC(=O)c1sc(NCc2ccco2)c(-c2nc3ccccc3s2)c1N	none
COC(=O)[C@H](C)NC(=O)NC(C)CCc1ccccc1 (some centres undefined)	CHRM4 PAM 20

Source: PubChem
